We go through six molecules from ChEMBL document CHEMBL4266021 (J Nat Prod, 2018).

Data set [1] can be described thus: Irreversible inhibition of human intestinal carboxylesterase assessed as residual activity preincubated with enzyme followed by compound dilution measured after 18 hrs using o-NPA as substrate relative to control. A digest of the protocol:
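Purified recombinant hiCE pre-incubated with inhibitor, then extensively diluted and passed through size-exclusion filtration to remove free compound. Recovered protein assayed for residual esterase activity with o-NPA. Benzil (reversible inhibitor) and DMSO (solvent) served as controls.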

Data set [2] concerns the target T1, carboxylesterase 1 (CE1) (Homo sapiens, UniProt P23141).
T1 sequence (P23141 whole entry): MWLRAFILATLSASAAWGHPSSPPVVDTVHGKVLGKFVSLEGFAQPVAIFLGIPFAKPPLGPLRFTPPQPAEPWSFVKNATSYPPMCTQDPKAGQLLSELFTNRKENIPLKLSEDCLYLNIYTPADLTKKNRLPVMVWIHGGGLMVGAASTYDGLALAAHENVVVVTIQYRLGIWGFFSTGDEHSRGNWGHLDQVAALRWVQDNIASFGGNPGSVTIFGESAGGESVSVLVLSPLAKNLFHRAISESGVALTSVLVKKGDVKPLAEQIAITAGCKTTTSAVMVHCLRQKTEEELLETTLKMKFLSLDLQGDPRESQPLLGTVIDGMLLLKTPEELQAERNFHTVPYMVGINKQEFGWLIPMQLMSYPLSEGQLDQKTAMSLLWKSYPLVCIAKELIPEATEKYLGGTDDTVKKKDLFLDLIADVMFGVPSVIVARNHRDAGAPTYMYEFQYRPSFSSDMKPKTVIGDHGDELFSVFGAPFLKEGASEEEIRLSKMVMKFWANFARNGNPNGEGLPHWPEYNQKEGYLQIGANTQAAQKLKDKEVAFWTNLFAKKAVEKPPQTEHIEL
Nature of the data set: Inhibition of human CE1 expressed in human U373MG cells assessed as reduction in enzyme-mediated oseltamivir hydrolysis at 10 uM preincubated for 10 mins followed by oseltamivir addition measured after 30 mins by UPLC-MS analysis relative to control. Type of data set: cell-based. The settings on record: U373MG cells that express human CE1, probe oseltamivir. In outline: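 U373MG glioblastoma cells expressing hCE1 (~10^6 per well) pretreated 10 min with 10μM inhibitor, then given oseltamivir (20μM final). After 30 min, media harvested, mixed with an equal volume of acetonitrile and centrifuged. Oseltamivir carboxylate quantified by UPLC (C18, water:acetonitrile gradient) with MS detection. Expressed as percent of DMSO-treated cells. Benzil used as positive control; duplicate points.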

The target of data set [3] is T2, Acetylcholinesterase (Homo sapiens, UniProt P22303). Put plainly: Inhibition of human AChE using acetylthiocholine as substrate.
T2 sequence (P22303 whole entry): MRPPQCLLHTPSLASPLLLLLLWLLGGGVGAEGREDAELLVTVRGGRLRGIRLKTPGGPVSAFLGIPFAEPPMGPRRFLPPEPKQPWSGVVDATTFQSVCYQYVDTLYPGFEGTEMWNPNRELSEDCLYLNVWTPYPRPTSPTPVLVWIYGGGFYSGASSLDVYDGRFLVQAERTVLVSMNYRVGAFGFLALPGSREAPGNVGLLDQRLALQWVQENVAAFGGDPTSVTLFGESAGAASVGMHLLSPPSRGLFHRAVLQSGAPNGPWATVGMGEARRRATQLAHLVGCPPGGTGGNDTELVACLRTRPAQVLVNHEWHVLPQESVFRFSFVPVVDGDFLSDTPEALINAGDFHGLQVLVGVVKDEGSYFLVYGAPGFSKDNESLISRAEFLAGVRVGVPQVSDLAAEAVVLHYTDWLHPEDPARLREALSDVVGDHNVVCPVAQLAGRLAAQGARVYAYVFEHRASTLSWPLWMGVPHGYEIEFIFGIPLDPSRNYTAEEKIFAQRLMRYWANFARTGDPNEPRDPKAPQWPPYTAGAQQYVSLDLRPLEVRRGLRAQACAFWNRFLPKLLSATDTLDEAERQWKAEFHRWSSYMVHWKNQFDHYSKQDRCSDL
The target in data set [4] is T3, Cholinesterase (Homo sapiens, UniProt P06276). Put plainly: Inhibition of human BuChE at 10 uM using butyrylhiocholine as substrate relative to control.
T3 sequence (P06276 whole entry): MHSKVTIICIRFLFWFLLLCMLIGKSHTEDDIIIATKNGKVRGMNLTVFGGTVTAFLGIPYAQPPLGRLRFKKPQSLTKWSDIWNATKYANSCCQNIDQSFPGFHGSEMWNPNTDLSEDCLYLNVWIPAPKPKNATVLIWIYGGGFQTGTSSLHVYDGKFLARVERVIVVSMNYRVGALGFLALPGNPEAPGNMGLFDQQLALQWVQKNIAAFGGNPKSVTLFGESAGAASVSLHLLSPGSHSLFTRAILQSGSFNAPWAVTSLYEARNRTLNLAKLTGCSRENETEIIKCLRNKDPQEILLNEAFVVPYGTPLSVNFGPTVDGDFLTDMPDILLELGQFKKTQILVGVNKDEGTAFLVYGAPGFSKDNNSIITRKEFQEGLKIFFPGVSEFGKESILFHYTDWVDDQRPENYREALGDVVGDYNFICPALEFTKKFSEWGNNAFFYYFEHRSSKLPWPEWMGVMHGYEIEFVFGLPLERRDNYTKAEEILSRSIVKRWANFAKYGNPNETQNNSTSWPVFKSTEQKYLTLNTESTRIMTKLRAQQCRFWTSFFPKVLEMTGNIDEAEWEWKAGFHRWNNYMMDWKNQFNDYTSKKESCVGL
In data set [5] the target is T1, carboxylesterase 1 (CE1). Nature of the data set: Inhibition of human CE1 expressed in human U373MG cells assessed as reduction in enzyme-mediated oseltamivir hydrolysis by measuring oseltamivir carboxylate level at 10 uM preincubated for 10 mins followed by oseltamivir addition measured after 30 mins by UPLC-MS analysis relative to control. Type of data set: cell-based. Further details: scale not given: the % may be the effect or the level left; call rule not given here. Conditions: U373MG cells that express human CE1, probe oseltamivir, read-out: Activity. In outline: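 U373MG glioblastoma cells engineered to express hCE1 (~10^6 per well) were pre-incubated 10 min with 10μM inhibitor, then oseltamivir was added (20μM final) for 30 min. Media were harvested, mixed with an equal volume of acetonitrile and centrifuged. Oseltamivir carboxylate was measured by UPLC (C18, water:acetonitrile gradient) with MS detection, as percent of DMSO-treated cells. Benzil was the positive control; duplicate points.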

Data set [6] in a line: Inhibition of human intestinal carboxylesterase using o-nitrophenyl acetate as substrate. A digest of the protocol: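 Recombinant hiCE secreted from baculovirus-infected Spodoptera frugiperda cells and purified from serum-free medium. Activity measured spectrophotometrically with o-nitrophenyl acetate as substrate. Routinely at least 8 inhibitor concentrations tested, and Ki derived.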

Data set [7] deals with T1, carboxylesterase 1 (CE1). Put plainly: Irreversible inhibition of human CE1 assessed as residual activity preincubated with enzyme followed by compound dilution measured after 18 hrs using o-NPA as substrate relative to control. The settings on record: probe o-NPA, read-out: Activity.
In data set [8] the target is T2, Acetylcholinesterase. Nature of the data set: Inhibition of human AChE at 10 uM using acetylthiocholine as substrate relative to control.
The target in data set [9] is T3, Cholinesterase. Nature of the data set: Inhibition of human BuChE using butyrylhiocholine as substrate.
The target of data set [10] is T4, Liver carboxylesterase 1 (Homo sapiens, UniProt P23141).
T4 sequence (P23141 whole entry): T1 sequence (P23141 whole entry)
Put plainly: Binding affinity to serine residue of human CE1 assessed as adduct formation at 10 uM by mass spectrum analysis. In outline:
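hCE1 purified from serum-free medium of baculovirus-infected Spodoptera frugiperda cells, incubated with 10μM inhibitor. Unbound compound removed by dilution and repeated size-exclusion spin chromatography. Intact mass by ESI positive-mode MS (600–2800 m/z) in 3:2 water-acetonitrile with 0.1% formic acid, 2 min acquisition. Spectra deconvoluted, and adduct read as mass shift versus DMSO-treated protein.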

Data set [11] addresses T4, Liver carboxylesterase 1. Nature of the data set: Inhibition of human CE1 using o-NPA as substrate. A digest of the protocol:
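Recombinant human CE1 was purified from serum-free media of baculovirus-infected Spodoptera frugiperda cells secreting the enzyme. Activity was read spectrophotometrically with o-nitrophenyl acetate as substrate. At least 8 inhibitor concentrations were used and Ki was derived from them.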

For the molecule `C[C@H]1COc2c1c(=O)oc(=O)c1c3c(ccc21)C(C)(C)CCC3`, the Activity in [1] fell in the range of 1 to 9%. Moreover, the inhibition at 0.5 h, 10 µM at carboxylesterase 1 (CE1) [2] is more than 70%. The results for the IC50 on Acetylcholinesterase [3] and at Cholinesterase [9] were 3210 nM and 2840 nM, respectively. The values for the inhibition at Cholinesterase [4] and against Acetylcholinesterase [8] were 69% and 68%, respectively. Also, the activity at 0.5 h, 10 µM on carboxylesterase 1 (CE1) [5] was 10%. The same molecule came in with a Ki in data set [6] of 0.75 nM. For the same molecule, the activity at 18 h on carboxylesterase 1 (CE1) [7] was in the range of 3 to 16%.

Regarding `Cc1cccc2c1ccc1c3c(c(=O)oc(=O)c12)[C@@H](C)CO3`, the Activity in data set [1] was 18%; at Liver carboxylesterase 1 [10] it was “Active”. The inhibition at 0.5 h, 10 µM at carboxylesterase 1 (CE1) [2] worked out at 99%. For the same molecule, the IC50 came to 10100 nM against Acetylcholinesterase [3] and 7820 nM on Cholinesterase [9]. Also, the inhibition came to 61% at Cholinesterase [4] and 66% at Acetylcholinesterase [8]. Besides, the activity at 0.5 h, 10 µM on carboxylesterase 1 (CE1) [5] amounted to 1%. Besides, the Ki in data set [6] turned out to be 0.61 nM; on Liver carboxylesterase 1 [11] it was 3.6 nM. Moreover, the activity at 18 h at carboxylesterase 1 (CE1) [7] is 9%.

Consider `O=C(C(=O)c1ccccc1)c1ccccc1` [BENZIL], for which the Activity in data set [1] was found to be 98%. In addition, at carboxylesterase 1 (CE1) [5], the activity at 0.5 h, 10 µM stood at 5%. Moreover, at carboxylesterase 1 (CE1) [7], the activity at 18 h was 85%.

Consider `O=S(=O)(F)Cc1ccccc1` [PHENYLMETHYLSULFONYLFLUORIDE], for which the Activity entry at Liver carboxylesterase 1 [10] was “Active”.

Take `Cc1coc2c1c(=O)oc(=O)c1c3c(ccc12)C(C)(C)CCC3`: the Activity in data set [1] was 0.1 to 40%; at Liver carboxylesterase 1 [10], “Active”. Also, the inhibition at 0.5 h, 10 µM on carboxylesterase 1 (CE1) [2] was more than 70%. The values for the IC50 at Acetylcholinesterase [3] and at Cholinesterase [9] were 3310 nM and 7880 nM, respectively. The values for the inhibition at Cholinesterase [4] and at Acetylcholinesterase [8] were 38% and 65%, respectively. Also, the activity at 0.5 h, 10 µM at carboxylesterase 1 (CE1) [5] came to 27%. In addition, in [6], the Ki was 1.4 nM. Moreover, the activity at 18 h at carboxylesterase 1 (CE1) [7] was in the range of 6 to 10%.

Consider `Cc1cccc2c1ccc1c3occ(C)c3c(=O)oc(=O)c21`, for which the Activity in data set [1] amounted to 4%. Further, the inhibition at 0.5 h, 10 µM on carboxylesterase 1 (CE1) [2] was more than 70%. Also, the IC50 against Acetylcholinesterase [3] and on Cholinesterase [9] was more than 10000 nM each time. Besides, the inhibition is 32% on Cholinesterase [4] and 47% at Acetylcholinesterase [8]. The activity at 0.5 h, 10 µM on carboxylesterase 1 (CE1) [5] was determined as 12%. For the same molecule, the Ki came to 0.82 nM in data set [6] and 2.4 nM at Liver carboxylesterase 1 [11]. Further, the activity at 18 h on carboxylesterase 1 (CE1) [7] was 54%.
